Measurements gathered from unrelated publications.
Target: AP2-associated protein kinase 1 (AAK1, Homo sapiens, UniProt Q2M2I8)

| Compound | effect on | technique | tested at | remaining binding |
| --- | --- | --- | --- | --- |
| O=C(c1ccc(Nc2ncc(Cl)c(-c3cc4ccccc4s3)n2)cc1)N1CCC(N2CCCC2)CC1 | binding | competition with immobilised ligand | 1 µM | 29% |
| C[C@H]1CCN(c2nccc(-c3cnn4ncccc34)n2)C1 | binding | – | 1 µM | 64% |
| O=C(NCC1CCOCC1)c1n[nH]cc1NC(=O)c1c(F)cccc1F | binding | competition with immobilised ligand | 1 µM | 86% |
| CN(CCCC(F)(F)F)c1nccc(-c2cnn3ncccc23)n1 | binding | – | 1 µM | 100% |
| COc1ncc2cc3ccccc3nc2c1C#N | cell-free assay | competition with immobilised ligand | 5 µM | 96% |
| O=C(c1ccc(Nc2nccc(-c3cc4ccccc4s3)n2)cc1)N1CCC(N2CCCC2)CC1 | binding | competition with immobilised ligand | 1 µM | 21% |
| N[C@@H]1CCN(c2nccc(-c3cnn4ncccc34)n2)C1 | binding | – | 1 µM | 73% |
| CC(=O)N1CCC(c2ccc(C(=O)NC(=N)N)cc2C(F)(F)F)CC1 | binding | – | 1 µM | 100% |
| Nc1ncc2c(n1)-c1c([nH]c3ccc(C#CC4CC4)cc13)CCCC2 | binding | competition with immobilised ligand | 1 µM | 92% |
| c1cncc(-c2cccc(Nc3nccc(NC4CCCCC4)n3)c2)c1 | binding | competition with immobilised ligand | 10 µM | 33% |
| O=C(O)c1cc(-c2ccc(C3CCNCC3)cc2)c2ccc(-c3ccc(C(F)(F)F)cc3)cc2c1 | binding | – | 1 µM | 100% |
| CN(C)c1nccc(-c2cnc3ncccn23)n1 | binding | – | 1 µM | 88% |
| CC(=O)C1=C(C)N(c2cccc(C(F)(F)F)c2)C(=O)N[C@@H]1c1ccc(C#N)nc1 | binding | – | 1 µM | 100% |
| CCN1CCN(Cc2ccc(C(=O)Nc3ccc(C)c(Oc4ccc5c(c4)CC(=O)N5)c3)cc2C(F)(F)F)CC1 | binding | competition with immobilised ligand | 1 µM | 100% |
| FC(F)(F)Oc1cccc(-c2cnc3ccc(-c4ccncc4)nn23)c1 | cell-free assay | competition with immobilised ligand | 5 µM | 14% |
| c1cnn2ncc(-c3ccnc(N4CCC45COC5)n3)c2c1 | binding | – | 1 µM | 76% |
| O=C(Nc1cccnn1)N1CC(C/C=C/c2cncc(Oc3ccc(C(F)(F)F)cn3)n2)C1 | cell-free assay | competition with immobilised ligand | 1 µM | 100% |
| CN(C)c1nccc(-c2cnn3ncccc23)n1 | binding | – | 1 µM | 75% |
| CCCCN(CCCC)C(=O)CN1C[C@H](c2cc(OC)c3c(c2)OCO3)[C@@H](C(=O)O)[C@@H]1CC(C)(C)CCC | binding | – | 1 µM | 100% |
| COc1cnc(Nc2cccc(S(N)(=O)=O)c2)nc1N1CCN(c2ccccc2)C(=O)C1 | binding | competition with immobilised ligand | 1 µM | 84% |
| O=C(NCc1ncc(C(F)(F)F)cc1Cl)c1ccc2c(c1)C1(CCS(=O)(=O)CC1)[C@H](C1CC1)N2S(=O)(=O)c1ccc(F)cc1 | binding | – | 1 µM | 99% |
| Cc1cnc(Nc2ccc(C(=O)N3CCC(N4CCCC4)CC3)cc2)nc1-c1cc2ccccc2s1 | binding | competition with immobilised ligand | 1 µM | 22% |
